Source: ChEMBL document CHEMBL1155278, “3,4-Diaryl-isoxazoles and -imidazoles as potent dual inhibitors of p38alpha mitogen activated protein kinase and casein kinase 1delta” (J Med Chem, 2009)

How the values were obtained:
[1] = Inhibition of AMPK assessed as residual activity at 10 uM by Cherenkov counting relative to control in presence of 50 uM ATP
Summary of the method: (§1)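 Single-point profiling at 10 µM in a panel of 78 protein kinases. Kinase activity is expressed as a percentage relative to control assays without compound.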

[2] = target: T1, Serine/threonine-protein kinase Chk1 (Homo sapiens) (UniProt O14757); assay: Inhibition of CHK1 assessed as residual activity at 10 uM by Cherenkov counting relative to control in presence of 20 uM ATP; summary of the method: as §1
T1 sequence (whole entry): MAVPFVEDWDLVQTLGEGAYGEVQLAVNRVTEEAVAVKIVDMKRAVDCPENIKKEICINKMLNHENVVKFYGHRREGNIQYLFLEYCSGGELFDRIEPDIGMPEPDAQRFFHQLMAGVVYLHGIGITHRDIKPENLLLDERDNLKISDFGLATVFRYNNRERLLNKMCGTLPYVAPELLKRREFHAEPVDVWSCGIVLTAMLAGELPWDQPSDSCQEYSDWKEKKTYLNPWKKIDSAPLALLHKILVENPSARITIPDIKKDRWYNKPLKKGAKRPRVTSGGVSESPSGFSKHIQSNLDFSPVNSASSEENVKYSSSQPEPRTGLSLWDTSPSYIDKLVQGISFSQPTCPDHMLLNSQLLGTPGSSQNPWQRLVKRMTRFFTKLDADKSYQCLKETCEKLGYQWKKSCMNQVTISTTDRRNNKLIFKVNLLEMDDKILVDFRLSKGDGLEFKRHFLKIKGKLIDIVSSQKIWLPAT

[3] = target: T2, Protein kinase C zeta type (Homo sapiens) (UniProt Q05513); assay: Inhibition of PKCzeta assessed as residual activity at 10 uM by Cherenkov counting relative to control in presence of 5 uM ATP
T2 sequence (whole entry): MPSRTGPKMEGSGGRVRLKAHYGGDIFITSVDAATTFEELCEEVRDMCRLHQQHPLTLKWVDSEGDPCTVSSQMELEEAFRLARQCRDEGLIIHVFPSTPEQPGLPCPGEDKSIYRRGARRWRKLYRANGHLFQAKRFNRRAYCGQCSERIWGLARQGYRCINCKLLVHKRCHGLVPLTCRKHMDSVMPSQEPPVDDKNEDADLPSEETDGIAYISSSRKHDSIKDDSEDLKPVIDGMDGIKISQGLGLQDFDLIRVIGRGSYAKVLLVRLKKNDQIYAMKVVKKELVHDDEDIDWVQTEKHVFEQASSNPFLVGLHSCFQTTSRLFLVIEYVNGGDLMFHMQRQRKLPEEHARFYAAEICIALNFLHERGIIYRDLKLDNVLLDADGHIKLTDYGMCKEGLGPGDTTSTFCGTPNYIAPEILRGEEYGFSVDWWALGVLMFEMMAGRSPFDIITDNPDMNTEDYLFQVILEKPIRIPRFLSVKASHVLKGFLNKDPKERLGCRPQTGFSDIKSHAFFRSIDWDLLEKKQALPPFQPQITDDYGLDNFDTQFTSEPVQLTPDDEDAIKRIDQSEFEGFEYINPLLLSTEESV
Summary of the method: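 Single-concentration profiling at 10 μM in a 78-kinase panel. Kinase activity is expressed as a percentage of control assays run without compound.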

[4] = target: Dual specificity mitogen-activated protein kinase kinase 1 (Homo sapiens) (UniProt Q02750); assay: Inhibition of MKK1 assessed as residual activity at 10 uM by Cherenkov counting relative to control in presence of 5 uM ATP
Sequence of Dual specificity mitogen-activated protein kinase kinase 1 (Homo sapiens) (Q02750 whole entry): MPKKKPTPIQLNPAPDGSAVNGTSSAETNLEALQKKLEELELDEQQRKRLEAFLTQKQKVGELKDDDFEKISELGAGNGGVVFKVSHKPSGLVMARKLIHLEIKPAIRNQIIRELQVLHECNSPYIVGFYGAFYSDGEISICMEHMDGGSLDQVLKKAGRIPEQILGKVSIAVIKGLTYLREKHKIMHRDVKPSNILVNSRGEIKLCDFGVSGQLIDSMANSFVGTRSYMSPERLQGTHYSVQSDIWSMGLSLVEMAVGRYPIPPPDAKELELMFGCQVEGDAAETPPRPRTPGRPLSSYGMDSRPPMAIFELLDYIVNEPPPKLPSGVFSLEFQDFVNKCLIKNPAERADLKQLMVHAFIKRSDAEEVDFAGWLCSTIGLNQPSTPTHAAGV

[5] = target: MAP/microtubule affinity-regulating kinase 3 (Homo sapiens) (UniProt P27448); assay: Inhibition of MARK3 assessed as residual activity at 10 uM by Cherenkov counting relative to control in presence of 5 uM ATP
Sequence of MAP/microtubule affinity-regulating kinase 3 (Homo sapiens) (P27448 whole entry, looked up): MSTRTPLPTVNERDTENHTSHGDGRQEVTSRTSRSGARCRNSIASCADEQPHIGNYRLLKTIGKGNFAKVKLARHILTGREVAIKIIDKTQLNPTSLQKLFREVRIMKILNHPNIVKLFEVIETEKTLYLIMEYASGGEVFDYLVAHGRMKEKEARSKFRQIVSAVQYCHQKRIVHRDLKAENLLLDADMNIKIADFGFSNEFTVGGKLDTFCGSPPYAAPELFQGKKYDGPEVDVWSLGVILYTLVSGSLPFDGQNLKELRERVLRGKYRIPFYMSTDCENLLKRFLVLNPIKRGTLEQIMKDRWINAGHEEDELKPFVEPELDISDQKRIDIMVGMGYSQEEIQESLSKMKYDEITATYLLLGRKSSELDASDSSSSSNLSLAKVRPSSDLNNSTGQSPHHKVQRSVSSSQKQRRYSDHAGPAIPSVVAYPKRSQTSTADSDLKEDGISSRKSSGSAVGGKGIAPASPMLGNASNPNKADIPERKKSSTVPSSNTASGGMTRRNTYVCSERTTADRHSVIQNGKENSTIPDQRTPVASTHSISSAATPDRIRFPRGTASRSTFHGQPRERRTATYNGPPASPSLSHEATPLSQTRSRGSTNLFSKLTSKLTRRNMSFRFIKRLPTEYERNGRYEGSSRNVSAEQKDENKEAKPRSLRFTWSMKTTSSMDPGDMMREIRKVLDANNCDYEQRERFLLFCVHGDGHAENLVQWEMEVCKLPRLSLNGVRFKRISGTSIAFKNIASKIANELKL

[6] = target: Serine/threonine-protein kinase N2 (Homo sapiens) (UniProt Q16513); assay: Inhibition of PRK2 assessed as residual activity at 0.1 uM by Cherenkov counting relative to control in presence of 5 uM ATP
Summary of the method: (§2)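 Single-concentration screen at 0.1 μM in a 76-kinase panel. ATP for each kinase was set near its Km for ATP. Residual activity is given as a percentage of control assays without compound, mean of n = 3 ± SD.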

[7] = target: Serine/threonine-protein kinase 26 (Homo sapiens) (UniProt Q9P289); assay: Inhibition of MST4 assessed as residual activity at 0.1 uM by Cherenkov counting relative to control in presence of 20 uM ATP
Sequence of Serine/threonine-protein kinase 26 (Homo sapiens) (Q9P289 2-416 limits assumed): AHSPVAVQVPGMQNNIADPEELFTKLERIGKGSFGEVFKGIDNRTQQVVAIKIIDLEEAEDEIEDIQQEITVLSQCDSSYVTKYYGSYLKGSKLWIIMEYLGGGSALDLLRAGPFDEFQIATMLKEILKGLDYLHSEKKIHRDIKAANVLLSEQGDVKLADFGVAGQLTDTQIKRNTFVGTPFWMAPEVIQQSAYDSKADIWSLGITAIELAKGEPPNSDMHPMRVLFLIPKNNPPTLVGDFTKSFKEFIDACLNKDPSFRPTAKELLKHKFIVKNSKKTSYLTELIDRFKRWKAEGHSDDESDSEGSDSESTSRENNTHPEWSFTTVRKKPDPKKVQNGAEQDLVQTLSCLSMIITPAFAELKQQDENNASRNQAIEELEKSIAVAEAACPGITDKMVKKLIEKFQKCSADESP
Summary of the method: (§3)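 Single-concentration selectivity screen at 0.1 μM against a panel of 76 protein kinases. Each kinase was run at an ATP level approximating its Km for ATP. Output is mean residual activity as % of the control assay without compound, n = 3 ± SD.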

[8] = target: RAC-alpha serine/threonine-protein kinase (Homo sapiens) (UniProt P31749); assay: Inhibition of PKBalpha assessed as residual activity at 0.1 uM by Cherenkov counting relative to control in presence of 5 uM ATP; summary of the method: as §2
Sequence of RAC-alpha serine/threonine-protein kinase (Homo sapiens) (P31749 whole entry): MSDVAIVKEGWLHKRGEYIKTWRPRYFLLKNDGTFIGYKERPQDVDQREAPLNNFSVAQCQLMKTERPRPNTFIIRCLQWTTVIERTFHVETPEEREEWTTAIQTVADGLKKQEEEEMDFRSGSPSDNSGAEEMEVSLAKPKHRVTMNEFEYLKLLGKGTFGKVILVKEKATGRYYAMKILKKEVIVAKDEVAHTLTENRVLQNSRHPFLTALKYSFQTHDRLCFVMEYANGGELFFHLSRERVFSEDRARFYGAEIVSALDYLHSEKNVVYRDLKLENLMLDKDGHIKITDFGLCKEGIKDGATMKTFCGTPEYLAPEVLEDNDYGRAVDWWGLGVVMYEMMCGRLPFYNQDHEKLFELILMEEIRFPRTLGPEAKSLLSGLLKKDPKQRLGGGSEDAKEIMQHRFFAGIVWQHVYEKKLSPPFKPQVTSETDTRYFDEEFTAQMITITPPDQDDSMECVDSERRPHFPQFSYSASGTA

[9] = target: Ribosomal protein S6 kinase alpha-3 (Homo sapiens) (UniProt P51812); assay: Inhibition of RSK2 assessed as residual activity at 0.1 uM by Cherenkov counting relative to control in presence of 50 uM ATP; summary of the method: as §2
Sequence of Ribosomal protein S6 kinase alpha-3 (Homo sapiens) (P51812 whole entry): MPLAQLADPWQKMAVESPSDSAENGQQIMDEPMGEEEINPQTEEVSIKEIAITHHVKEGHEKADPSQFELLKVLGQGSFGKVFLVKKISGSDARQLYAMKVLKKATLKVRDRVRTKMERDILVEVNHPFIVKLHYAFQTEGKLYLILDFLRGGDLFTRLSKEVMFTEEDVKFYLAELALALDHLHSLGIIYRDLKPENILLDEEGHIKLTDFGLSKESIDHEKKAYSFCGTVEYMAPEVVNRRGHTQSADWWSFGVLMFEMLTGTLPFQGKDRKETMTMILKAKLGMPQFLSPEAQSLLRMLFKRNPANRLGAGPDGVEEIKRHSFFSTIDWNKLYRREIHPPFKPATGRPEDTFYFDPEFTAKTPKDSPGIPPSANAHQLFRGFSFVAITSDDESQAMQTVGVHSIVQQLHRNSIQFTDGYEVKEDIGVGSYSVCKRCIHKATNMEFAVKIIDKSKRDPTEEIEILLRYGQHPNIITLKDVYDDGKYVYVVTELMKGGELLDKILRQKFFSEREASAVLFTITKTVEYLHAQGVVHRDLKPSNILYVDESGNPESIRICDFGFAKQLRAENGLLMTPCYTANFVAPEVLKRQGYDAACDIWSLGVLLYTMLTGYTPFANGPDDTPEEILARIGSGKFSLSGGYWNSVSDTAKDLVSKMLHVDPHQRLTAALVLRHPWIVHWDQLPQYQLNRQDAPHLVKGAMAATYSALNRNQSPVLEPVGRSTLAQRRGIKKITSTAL

[10] = target: MAP kinase-activated protein kinase 2 (Homo sapiens) (UniProt P49137); assay: Inhibition of MAPKAPK2 assessed as residual activity at 0.1 uM by Cherenkov counting relative to control in presence of 20 uM ATP; summary of the method: as §3
Sequence of MAP kinase-activated protein kinase 2 (Homo sapiens) (P49137 whole entry, looked up): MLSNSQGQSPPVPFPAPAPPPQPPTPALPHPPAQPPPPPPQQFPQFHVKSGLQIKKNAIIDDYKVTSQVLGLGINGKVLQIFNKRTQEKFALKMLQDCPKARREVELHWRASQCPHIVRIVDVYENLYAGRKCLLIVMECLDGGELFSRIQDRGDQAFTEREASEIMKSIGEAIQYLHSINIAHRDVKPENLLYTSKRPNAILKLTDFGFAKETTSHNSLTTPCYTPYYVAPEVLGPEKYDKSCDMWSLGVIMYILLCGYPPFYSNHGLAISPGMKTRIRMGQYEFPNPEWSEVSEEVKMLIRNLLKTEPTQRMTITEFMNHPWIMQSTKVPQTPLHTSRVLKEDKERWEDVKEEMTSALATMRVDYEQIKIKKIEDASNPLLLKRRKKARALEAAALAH

[11] = target: 3-phosphoinositide-dependent protein kinase 1 (Homo sapiens) (UniProt O15530); assay: Inhibition of PDK1 assessed as residual activity at 0.1 uM by Cherenkov counting relative to control in presence of 20 uM ATP
Sequence of 3-phosphoinositide-dependent protein kinase 1 (Homo sapiens) (O15530 whole entry, looked up): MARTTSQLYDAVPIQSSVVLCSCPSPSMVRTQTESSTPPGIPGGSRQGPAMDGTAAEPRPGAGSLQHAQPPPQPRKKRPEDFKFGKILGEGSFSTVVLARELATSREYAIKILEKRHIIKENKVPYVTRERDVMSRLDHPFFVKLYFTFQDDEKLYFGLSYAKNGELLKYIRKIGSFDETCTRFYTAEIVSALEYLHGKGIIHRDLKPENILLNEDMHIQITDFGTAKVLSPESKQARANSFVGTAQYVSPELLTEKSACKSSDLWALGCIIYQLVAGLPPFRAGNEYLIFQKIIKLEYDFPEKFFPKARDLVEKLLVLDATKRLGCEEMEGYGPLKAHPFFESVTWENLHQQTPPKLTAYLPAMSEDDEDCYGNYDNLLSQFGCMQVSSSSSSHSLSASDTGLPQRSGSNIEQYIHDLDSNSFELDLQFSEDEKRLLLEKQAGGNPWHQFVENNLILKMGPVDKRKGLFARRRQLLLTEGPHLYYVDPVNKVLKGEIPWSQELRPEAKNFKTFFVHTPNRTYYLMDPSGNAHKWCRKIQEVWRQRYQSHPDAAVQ

[12] = target: Calcium/calmodulin-dependent protein kinase kinase 2 (Homo sapiens) (UniProt Q96RR4); assay: Inhibition of CAMKKbeta assessed as residual activity at 0.1 uM by Cherenkov counting relative to control
Sequence of Calcium/calmodulin-dependent protein kinase kinase 2 (Homo sapiens) (Q96RR4 2-588 limits assumed): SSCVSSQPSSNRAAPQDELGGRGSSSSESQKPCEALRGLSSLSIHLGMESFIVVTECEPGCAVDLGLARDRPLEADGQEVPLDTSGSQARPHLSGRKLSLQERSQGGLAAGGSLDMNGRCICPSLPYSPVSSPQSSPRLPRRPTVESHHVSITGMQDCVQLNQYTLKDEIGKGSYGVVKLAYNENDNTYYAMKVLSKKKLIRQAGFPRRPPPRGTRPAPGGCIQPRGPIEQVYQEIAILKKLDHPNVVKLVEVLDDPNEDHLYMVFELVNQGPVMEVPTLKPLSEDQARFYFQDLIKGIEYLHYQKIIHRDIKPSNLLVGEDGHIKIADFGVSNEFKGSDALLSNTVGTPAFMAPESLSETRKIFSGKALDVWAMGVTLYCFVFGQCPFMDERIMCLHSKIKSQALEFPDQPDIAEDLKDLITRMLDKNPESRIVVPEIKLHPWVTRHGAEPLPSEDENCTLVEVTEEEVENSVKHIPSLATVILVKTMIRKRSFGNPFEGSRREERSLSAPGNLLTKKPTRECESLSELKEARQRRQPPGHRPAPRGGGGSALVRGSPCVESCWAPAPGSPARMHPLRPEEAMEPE
Summary of the method: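 Single-concentration screen at 0.1 µM across a panel of 76 protein kinases. Each kinase was run at an ATP concentration approximating its ATP Km. Results are % mean residual activity versus control assays without compound (n = 3 ± SD).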

[13] = target: Maternal embryonic leucine zipper kinase (Homo sapiens) (UniProt Q14680); assay: Inhibition of MELK assessed as residual activity at 0.1 uM by Cherenkov counting relative to control in presence of 50 uM ATP; summary of the method: as §3
Sequence of Maternal embryonic leucine zipper kinase (Homo sapiens) (Q14680 whole entry, looked up): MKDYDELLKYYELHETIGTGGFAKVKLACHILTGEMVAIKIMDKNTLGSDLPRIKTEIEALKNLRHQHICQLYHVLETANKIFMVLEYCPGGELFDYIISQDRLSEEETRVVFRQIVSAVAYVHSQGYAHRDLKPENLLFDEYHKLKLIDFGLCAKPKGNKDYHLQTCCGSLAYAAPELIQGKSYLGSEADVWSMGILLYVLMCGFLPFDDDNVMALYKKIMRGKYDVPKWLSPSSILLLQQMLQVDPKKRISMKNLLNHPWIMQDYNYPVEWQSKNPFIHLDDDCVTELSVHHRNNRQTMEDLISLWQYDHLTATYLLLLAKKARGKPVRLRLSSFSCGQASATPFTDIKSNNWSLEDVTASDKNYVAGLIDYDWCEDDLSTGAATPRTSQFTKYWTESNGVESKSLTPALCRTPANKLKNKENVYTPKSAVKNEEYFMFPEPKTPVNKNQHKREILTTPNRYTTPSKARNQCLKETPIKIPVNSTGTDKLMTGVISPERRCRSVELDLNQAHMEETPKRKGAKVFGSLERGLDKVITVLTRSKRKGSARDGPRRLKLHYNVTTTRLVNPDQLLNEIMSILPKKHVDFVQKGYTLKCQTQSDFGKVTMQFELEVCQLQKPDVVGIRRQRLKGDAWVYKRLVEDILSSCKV

| Activity [1] | Activity [2] | Activity [3] | Activity [4] | Activity [5] | Activity [6] | Activity [7] | Activity [8] | Activity [9] | Activity [10] | Activity [11] | Activity [12] | Activity [13] | Compound |
| --- | --- | --- | --- | --- | --- | --- | --- | --- | --- | --- | --- | --- | --- |
| 73% | 102% | 91% | 88% | 92% | – | – | – | – | – | – | – | – | CC(C)c1noc(-c2ccc(F)cc2)c1-c1ccncc1 |
| 88% | 91% | 81% | 76% | 95% | – | – | – | – | – | – | – | – | CC(C)c1onc(-c2ccc(F)cc2)c1-c1ccncc1 |
| – | – | – | – | – | 96% | 86% | 105% | 94% | 78% | 94% | 92% | 92% | COc1ccc(/C=C/C(=O)Nc2cc(-c3[nH]c([S+](C)[O-])nc3-c3ccc(F)cc3)ccn2)c(OC)c1 (stereo unspecified) |
| – | – | – | – | – | 95% | 90% | 105% | 86% | 82% | 74% | 88% | 81% | COc1ccc(/C=C/C(=O)Nc2cc(-c3[nH]c(SC)nc3-c3ccc(F)cc3)ccn2)c(OC)c1 |
